# In ChEMBL document CHEMBL1177857, “Functionalized aurones as inducers of NAD(P)H:quinone oxidoreductase 1 that activate AhR/XRE and Nrf2/ARE signaling pathways: synthesis, evaluation and SAR” (Eur J Med Chem, 2010):
# Columns and labels:
# [1] = Induction of NQO1 activity in mouse Hepa-1c1c7 cells at 25 uM after 48 hrs relative to control
# [2] = Induction of NQO1 activity in mouse Hepa-1c1c7 cells at 5 uM after 48 hrs relative to control
# [3] = Cytotoxicity against mouse Hepa-1c1c7 cells assessed as cell survival at 25 uM after 48 hrs by MTT assay; type: cell-based; conditions: read-out: Activity
# In short: (§1)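 MTT (0.5 mg/ml) added for 3 h at 37 °C, formazan dissolved in DMSO and read at 590 nm. Survival (%) = (A treated − A blank)/(A untreated − A blank) × 100.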
# [4] = Cytotoxicity against mouse Hepa-1c1c7 cells assessed as cell survival at 5 uM after 48 hrs by MTT assay; type: cell-based; conditions: read-out: Activity
# In short: as §1
Compound,fold change (FC) [1],fold change (FC) [2],"viability at 48 h, 25 µM [3] [%]","viability at 48 h, 5 µM [4] [%]"
O=C1/C(=C/c2ccc(Cl)cc2)Oc2ccc(O)cc21,1.18,1.32,–,–
COc1cc(OC)c2c(c1)O/C(=C\c1ccc(N3CCN(C)CC3)cc1)C2=O,1.4,1.25,89,93
COc1ccc(/C=C2\Oc3cc(O)ccc3C2=O)cc1,1.5,1.19,95,91
O=C1/C(=C/c2ccc(Cl)cc2)Oc2cc(O)cc(O)c21,1.7,1.59,96,93
COc1cccc(/C=C2\Oc3cc(OC)cc(OC)c3C2=O)c1,1.59,0.91,103,100
COc1cc(/C=C2\Oc3cc(O)cc(O)c3C2=O)cc(OC)c1OC,1.6,1.47,94,99
N#Cc1ccc(/C=C2\Oc3cc(O)cc(O)c3C2=O)cc1,1.35,1.14,102,115
COc1cc(OC)c2c(c1)O/C(=C\c1ccc(O)cc1O)C2=O,1.4,1.03,–,51
O=C1/C(=C/c2cccc(Cl)c2)Oc2cc(O)cc(O)c21,1.71,1.45,86,96
COc1cc(OC)c2c(c1)O/C(=C\c1ccc(C#N)cc1)C2=O,1.37,1.36,95,91
COc1cc(OC)c2c(c1)O/C(=C\c1ccc(N(C)C)cc1)C2=O,0.96,1.16,98,101
COc1cccc(/C=C2\Oc3ccc(O)cc3C2=O)c1,1.18,1.19,110,104
O=C1Oc2ccc(O)cc2/C1=C/c1ccc(F)cc1,1.23,1.2,121,101
O=C1/C(=C/c2cccc(O)c2)Oc2ccc(O)cc21,1.66,1.29,89,98
O=C1Oc2ccc(O)cc2/C1=C/c1cccc(F)c1,1.32,1.14,120,127
O=C1/C(=C/c2ccccc2)Oc2cc(O)cc(O)c21,1.3,1.39,100,110
O=C1/C(=C/c2ccccc2)Oc2cc(O)ccc21,1.85,1.14,110,115
O=C1/C(=C/c2ccccc2Cl)Oc2cc(O)ccc21,1.3,1.02,117,120
Cc1ccc(/C=C2\Oc3cc(O)ccc3C2=O)cc1,0.9,1.59,100,98
O=C1/C(=C/c2ccc(O)cc2)Oc2cc(O)ccc21,–,–,98,100
COc1cc(OC)c2c(c1)O/C(=C\c1cnc3ccccc3c1)C2=O,1.5,1.79,97,93
COc1cc(OC)c2c(c1)O/C(=C\c1ccccc1C)C2=O,1.42,1.79,87,91
O=C1Oc2ccc(O)cc2/C1=C/c1ccccc1F,1.34,1.05,114,102
Cc1ccc(/C=C2\Oc3cc(O)cc(O)c3C2=O)cc1,1.49,1.38,95,103
COc1ccc(/C=C2\C(=O)Oc3ccc(O)cc32)cc1,1.71,1.35,118,110
COc1ccccc1/C=C1\Oc2cc(O)cc(O)c2C1=O,1.52,1.48,100,103
COc1cc(OC)c2c(c1)O/C(=C\c1ccc(Cl)cc1)C2=O,–,2.13,–,93

Compound,fold change (FC) [1],fold change (FC) [2],"viability at 48 h, 25 µM [3] [%]","viability at 48 h, 5 µM [4] [%]"
COc1cc(OC)c2c(c1)O/C(=C\c1ccc(O)cc1)C2=O,1.29,1.18,89,94
"COc1ccc(/C=C2\Oc3cc(OC)cc(OC)c3C2=O)cc1 [4,4',6-TRIMETHOXY-AURONE]",0.91,1.06,87,93
O=C1/C(=C/c2ccccc2Cl)Oc2ccccc21,1.17,0.92,98,111
O=C1/C(=C/c2ccccc2Cl)Oc2ccc(O)cc21,1.71,1.33,94,98
N#Cc1ccc(/C=C2\Oc3ccc(O)cc3C2=O)cc1,1.25,1.3,–,–
O=C1Oc2ccc(O)cc2/C1=C/c1ccc(O)cc1,1.6,1.3,101,111
COc1cc(OC)c2c(c1)O/C(=C\c1ccc(C)cc1)C2=O,1.34,1.34,93,89
COc1cc(OC)c2c(c1)OC(Cc1ccccc1)C2=O (configuration not stated),–,1.46,–,95
O=C1Oc2ccc(O)cc2/C1=C/c1ccccc1Cl,1.3,1.02,87,93
O=C1Oc2ccc(O)cc2/C1=C/c1cccc(O)c1,1.83,1.64,87,95
Cc1ccc(/C=C2\Oc3ccc(O)cc3C2=O)cc1,1.36,1.14,–,–
O=C1/C(=C/c2ccccc2)Oc2ccc(O)cc21,–,2.28,–,–
N#Cc1ccc(/C=C2\Oc3cc(O)ccc3C2=O)cc1,1.31,1.15,90,94
COc1ccc(/C=C2\Oc3cc(O)cc(O)c3C2=O)cc1,0.82,1.15,114,109
COc1ccc(/C=C2\Oc3ccc(O)cc3C2=O)cc1,1.17,1,–,–
COc1cc(OC)c2c(c1)OC(=O)/C2=C\c1ccc(Cl)cc1,1.9,1.42,110,115
O=C1/C(=C/c2ccc(O)cc2)Oc2ccc(O)cc21,0.94,1.22,–,–
COc1cc(OC)c2c(c1)O/C(=C\c1ccc([N+](=O)[O-])cc1)C2=O,1.6,1.61,88,88
COc1ccccc1/C=C1\C(=O)Oc2ccc(O)cc21,1.44,1.01,110,92
COc1cc(OC)c2c(c1)O/C(=C\c1ccc(C(F)(F)F)cc1)C2=O,0.83,1.08,93,90
O=C1Oc2ccc(O)cc2/C1=C/c1ccccc1,1.37,1.15,94,89
COc1cc(OC)c2c(c1)OC(=O)/C2=C\c1ccccc1O,1.1,1.49,89,121
O=C1/C(=C/c2cccc(O)c2)Oc2cc(O)cc(O)c21,1.58,1.6,106,111
COc1cc(OC)c2c(c1)O/C(=C\c1cccnc1)C2=O,1.9,1.8,98,94
COc1cccc(/C=C2\Oc3cc(O)ccc3C2=O)c1,1.01,1.22,84,85
COc1ccccc1/C=C1\Oc2cc(O)ccc2C1=O,0.61,0.46,96,95
